Experimental data gathered from unrelated publications.
Compare with care: the assays were run in different laboratories.
Target: Calcium/calmodulin-dependent protein kinase type 1G (CAMK1G, Homo sapiens, UniProt Q96NX5)

The remaining binding of C[C@@H](c1ccc(-n2cnc3c(N)ncnc32)cc1)N1CCc2nn(C)c(Cc3ccccc3)c2C1=O is reported as 95% (binding, competition with immobilised ligand; 0.1 µM).
With O=C(NCCCN1CCOCC1)c1ccc(Nc2ncc(Cl)c(-c3ccc(Cl)s3)n2)cc1 the remaining binding was 74% (binding, competition with immobilised ligand; 1 µM).
C[C@@]1(Cc2ccc(C#N)cc2)C(=O)N(c2cc(Cl)cc(Cl)c2)c2ncc(C(=O)NC3(c4nc(C5CCC5)no4)CC3)n21 has a remaining binding of 100% (cell-free assay, competition with immobilised ligand; 1 µM).
Cc1cnc(Nc2ccc(C(=O)N3CCC(N4CCCC4)CC3)cc2)nc1-c1cc2ccccc2s1 has a remaining binding of 68% (binding, competition with immobilised ligand; 1 µM).
With O=C(Nc1c[nH]nc1C(=O)NC1CCNCC1)c1cc(F)cc(F)c1 the remaining binding was 83% (binding, competition with immobilised ligand; 1 µM).
CN(C)c1nccc(-c2cnc3ncccn23)n1 gave a remaining binding of 100% (binding; 1 µM).
O=C(c1ccc(Nc2ncc(Cl)c(-c3ccc(Cl)s3)n2)cc1)N1CCC(N2CCCC2)CC1 gave a remaining binding of 80% (binding, competition with immobilised ligand; 1 µM).
CCC(=N\O)/C(C)=C/c1ccc(F)cc1 gave a remaining binding of 97% (cell-free assay, competition with immobilised ligand; 1 µM).
c1cnn2ncc(-c3ccnc(N4CCC45COC5)n3)c2c1 has a remaining binding of 100% (binding; 1 µM).
The remaining binding of FC(F)(F)Oc1cccc(-c2cnc3ccc(-c4ccncc4)nn23)c1 is reported as 73% (cell-free assay, competition with immobilised ligand; 5 µM).
With CNC(=O)[C@@H]1CC[C@@H](n2c(-c3ccc4cnccc4c3)nc3ccc(C(=O)NCc4cccc(C(N)=O)c4)cc32)C1 the remaining binding was 98% (binding, competition with immobilised ligand; 1 µM).
CN(C)c1nccc(-c2cnn3ncccc23)n1 has a remaining binding of 92% (binding, competition with immobilised ligand; 1 µM).
O=C(N1CCS(=O)(=O)CC1)N1C[C@H](c2ccc(OC(F)(F)F)cc2)C[C@H](c2nc(C3CC3)no2)C1 has a remaining binding of 100% (cell-free assay, competition with immobilised ligand; 1 µM).
The remaining binding of CN(CCCC(F)(F)F)c1nccc(-c2cnn3ncccc23)n1 is reported as 100% (binding; 1 µM).
COc1ccc2cc(OCC3(C(=O)O)CN(C(=O)c4ccc(F)cc4)C3)ccc2c1 gave a remaining binding of 100% (cell-free assay, competition with immobilised ligand; 1 µM).
With COc1cnc(Nc2cccc(S(N)(=O)=O)c2)nc1N1CCN(c2ccccc2)CC1 the remaining binding was 86% (binding, competition with immobilised ligand; 1 µM).
Cn1nc(C(=O)NCc2ccc(C(=O)O)cc2)cc1-c1ccc2[nH]ccc2c1 has a remaining binding of 89% (cell-free assay, competition with immobilised ligand; 0.1 µM).
The remaining binding of N[C@H]1CCN(c2nccc(-c3cnn4ncccc34)n2)C1 is reported as 93% (binding, competition with immobilised ligand; 1 µM).
O=C(Nc1ccc(Oc2ccc(F)cc2)cc1)N1CCc2ncccc2[C@H]1c1ccc(F)cc1 has a remaining binding of 100% (cell-free assay, competition with immobilised ligand; 1 µM).
With C[C@@H]1CCN(c2nccc(-c3cnn4ncccc34)n2)C1 the remaining binding was 91% (binding; 1 µM).
COc1cc(-c2cn(C3CCc4ccccc4N(CC(F)(F)F)C3=O)nn2)ccc1-n1ccc(C)n1 (stereo not shown) has a remaining binding of 100% (cell-free assay, competition with immobilised ligand; 1 µM).
With CN(c1nccc(-c2cnn3ncccc23)n1)C1CC1 the remaining binding was 100% (binding; 1 µM).
